pIC50: −log10 of the molar value.
Key:
Homo sapiens = species: Homo sapiens; assay: Selectivity index, ratio of IC50 for human recombinant MAO-A to IC50 for human recombinant MAO-B
[1] = target: T1, Amine oxidase [flavin-containing] A (Homo sapiens, UniProt P21397); assay: Inhibition of human recombinant MAO-A expressed in insect BT1-TN-5B1-4 cells assessed as production of hydrogen peroxide from p-tyramine at 100 uM up to 15 mins by amplex red-based fluorometric assay; conditions: 0.25 h; for inhibition (INH): 100 µM
T1 sequence (P21397 whole entry): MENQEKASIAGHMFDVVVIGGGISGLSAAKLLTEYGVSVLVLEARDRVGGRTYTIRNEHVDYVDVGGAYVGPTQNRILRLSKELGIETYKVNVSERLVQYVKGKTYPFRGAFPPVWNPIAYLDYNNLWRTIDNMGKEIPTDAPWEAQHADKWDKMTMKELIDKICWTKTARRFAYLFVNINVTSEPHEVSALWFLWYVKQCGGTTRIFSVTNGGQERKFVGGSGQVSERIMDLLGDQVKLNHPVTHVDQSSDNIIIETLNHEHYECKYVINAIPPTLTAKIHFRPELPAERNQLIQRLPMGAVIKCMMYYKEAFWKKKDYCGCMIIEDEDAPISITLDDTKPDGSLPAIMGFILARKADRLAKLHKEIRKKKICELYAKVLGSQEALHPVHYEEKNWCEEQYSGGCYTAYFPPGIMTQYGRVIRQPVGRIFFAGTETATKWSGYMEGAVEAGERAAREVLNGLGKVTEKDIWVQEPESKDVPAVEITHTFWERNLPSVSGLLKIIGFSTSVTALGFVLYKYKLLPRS
In short: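 Recombinant hMAO-A came from microsomes of baculovirus-infected BTI-TN-5B1-4 insect cells, at 1.1 μg protein. It was preincubated with the test drug in 0.05 M sodium phosphate, pH 7.4, for 15 min at 37 °C. The reaction was started with 200 μM Amplex Red, 1 U/mL HRP and 1 mM p-tyramine (final). H2O2-derived resorufin fluorescence (ex 545, em 590 nm) was read over 15 min. Enzyme-free background was subtracted against vehicle controls. 100 μM was the highest concentration tested.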

[2] = target: T2, Amine oxidase [flavin-containing] B (Homo sapiens, UniProt P27338); assay: Inhibition of human recombinant MAO-B expressed in insect BT1-TN-5B1-4 cells assessed as production of hydrogen peroxide from p-tyramine at 100 uM up to 15 mins by amplex red-based fluorometric assay; conditions: 0.25 h
T2 sequence (P27338 whole entry): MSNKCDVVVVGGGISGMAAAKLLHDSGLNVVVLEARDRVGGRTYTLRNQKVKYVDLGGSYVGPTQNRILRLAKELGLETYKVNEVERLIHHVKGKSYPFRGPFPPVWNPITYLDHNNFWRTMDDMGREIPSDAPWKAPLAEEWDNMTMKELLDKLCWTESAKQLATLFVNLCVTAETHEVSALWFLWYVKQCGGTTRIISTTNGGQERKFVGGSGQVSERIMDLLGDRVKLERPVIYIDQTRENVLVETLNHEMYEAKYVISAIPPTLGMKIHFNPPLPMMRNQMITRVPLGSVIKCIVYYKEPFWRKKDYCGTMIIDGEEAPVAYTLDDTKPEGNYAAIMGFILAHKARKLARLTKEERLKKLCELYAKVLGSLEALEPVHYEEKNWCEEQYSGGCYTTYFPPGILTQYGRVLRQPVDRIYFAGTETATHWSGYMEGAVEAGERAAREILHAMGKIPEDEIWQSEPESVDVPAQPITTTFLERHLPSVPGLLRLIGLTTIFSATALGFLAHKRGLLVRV
In short: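 hMAO-B was used as microsomes from BTI-TN-5B1-4 insect cells infected with recombinant baculovirus, at 7.5 μg protein. It was preincubated for 15 min at 37 °C with the test drug in sodium phosphate buffer, 0.05 M, pH 7.4. The reaction was then started with final 200 μM Amplex Red, 1 U/mL horseradish peroxidase and 1 mM p-tyramine. Resorufin fluorescence (545/590 nm) was followed at 37 °C for 15 min, minus the no-enzyme background and relative to vehicle controls. The top concentration was 100 μM.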

[3] = target: T2, Amine oxidase [flavin-containing] B; assay: Inhibition of human recombinant MAO-B expressed in insect BT1-TN-5B1-4 cells assessed as production of hydrogen peroxide from p-tyramine up to 15 mins by amplex red-based fluorometric assay; type: cell-based
[4] = target: T1, Amine oxidase [flavin-containing] A; assay: Inhibition of human recombinant MAO-A expressed in insect BT1-TN-5B1-4 cells assessed as production of hydrogen peroxide from p-tyramine up to 15 mins by amplex red-based fluorometric assay

COc1cc(-c2cc3cc(C)ccc3oc2=O)cc(OC)c1OC
Ratio IC50 (Homo sapiens): > 623
inhibition (INH) [1]: Not Active

COc1cc(-c2cc3cc(C)ccc3oc2=O)c(Br)c(OC)c1OC
inhibition (INH) [2]: Not Active
inhibition (INH) [1]: Not Active

COc1ccc(-c2cc3cc(C)ccc3oc2=O)cc1OC
Ratio IC50 (Homo sapiens): 9210
pIC50 [3]: 8.56
pIC50 [4]: 4.60

Cc1ccc2oc(=O)c(-c3ccc(O)cc3)cc2c1
inhibition (INH) [1]: Not Active

COc1cc(OC)cc(-c2cc3cc(C)ccc3oc2=O)c1
Ratio IC50 (Homo sapiens): > 11100
inhibition (INH) [1]: Not Active

COc1cc(-c2cc3cc(C)ccc3oc2=O)ccc1Br
Ratio IC50 (Homo sapiens): > 31200
pIC50 [3]: 8.49
inhibition (INH) [1]: Not Active

COc1ccc(-c2cc3cc(C)ccc3oc2=O)cc1Br
Ratio IC50 (Homo sapiens): > 136000
pIC50 [3]: 9.13
inhibition (INH) [1]: Not Active

Cc1ccc(-c2cc3cc(OC4CCCC4)ccc3oc2=O)cc1
Ratio IC50 (Homo sapiens): > 6.9
pIC50 [3]: 4.84
inhibition (INH) [1]: Not Active

COc1ccccc1-c1cc2cc(C)ccc2oc1=O
inhibition (INH) [2]: Not Active
inhibition (INH) [1]: Not Active

Cc1ccc(-c2cc3cc(C)ccc3oc2=O)cc1
inhibition (INH) [1]: Not Active

Cc1ccc2oc(=O)c(-c3ccccc3O)cc2c1
Ratio IC50 (Homo sapiens): 180
pIC50 [3]: 6.92
pIC50 [4]: 4.67

Cc1ccc(-c2cc3cc(O)ccc3oc2=O)cc1
Ratio IC50 (Homo sapiens): 372
pIC50 [3]: 7.17
pIC50 [4]: 4.60

COc1cc(OC)c(Br)c(-c2cc3cc(C)ccc3oc2=O)c1
Ratio IC50 (Homo sapiens): > 1.9
pIC50 [3]: 4.27
inhibition (INH) [1]: Not Active

COc1ccc2oc(=O)c(-c3ccc(C)cc3)cc2c1
Ratio IC50 (Homo sapiens): > 6790
pIC50 [3]: 8.82
inhibition (INH) [1]: Not Active

COc1cccc(-c2cc3cc(C)ccc3oc2=O)c1
Ratio IC50 (Homo sapiens): > 125000
inhibition (INH) [1]: Not Active

Cc1ccc2oc(=O)c(-c3cccc(O)c3)cc2c1
Ratio IC50 (Homo sapiens): 54
pIC50 [3]: 6.19
pIC50 [4]: 4.46

CC(=O)COc1cccc(-c2cc3cc(C)ccc3oc2=O)c1
Ratio IC50 (Homo sapiens): > 555
pIC50 [3]: 6.74
inhibition at 100 µM [1]: 40%

CC(=O)COc1ccc2oc(=O)c(-c3ccc(C)cc3)cc2c1
Ratio IC50 (Homo sapiens): > 18
pIC50 [3]: 5.26
inhibition (INH) [1]: Not Active

COc1ccc2oc(=O)c(-c3cccc(C)c3)cc2c1
Ratio IC50 (Homo sapiens): > 5880
pIC50 [3]: 7.77
inhibition (INH) [1]: Not Active

COc1ccc(-c2cc3cc(C)ccc3oc2=O)cc1
Ratio IC50 (Homo sapiens): > 7660
inhibition (INH) [1]: Not Active

Cc1ccc2oc(=O)c(-c3ccccc3)cc2c1
Ratio IC50 (Homo sapiens): > 352
inhibition (INH) [1]: Not Active

Cc1cccc(-c2cc3cc(C)ccc3oc2=O)c1
Ratio IC50 (Homo sapiens): > 6670
pIC50 [3]: 7.82
inhibition at 100 µM [1]: 40%

Reference: ChEMBL document CHEMBL1833810, “Synthesis and study of a series of 3-arylcoumarins as potent and selective monoamine oxidase B inhibitors” (J Med Chem, 2011)
